{"source": "ChEMBL document CHEMBL1806465", "about": "“Synthesis and biological evaluation of 4-nitro-substituted 1,3-diaryltriazenes as a novel class of potent antitumor agents” (Eur J Med Chem, 2011)", "key": {"HeLa [1]": {"tested_on": "HeLa", "assay": "Cytotoxicity against human HeLa cells after 72 hrs by MTT assay", "assay_type": "functional, cell-based"}, "HEp-2": {"tested_on": "HEp-2", "assay": "Cytotoxicity against human Hep2 cells after 72 hrs by MTT assay", "assay_type": "functional, cell-based", "conditions": "HEp-2, 72 h", "method_in_brief": "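MTT assay: 3000 cells/well seeded, compound added next day, each concentration in quadruplicate, 72 h at 37 °C; medium replaced with 20 µg MTT/well for 4 h, formazan dissolved in DMSO, OD 545 nm. […] Fibroblasts: normal skin fibroblasts from donor, DMEM/10% FBS, used at 32 and 36 population doublings.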"}, "[2]": {"assay": "Therapeutic index, ratio IC50 for human Hep2 cells to IC50 for normal human fibroblasts", "assay_type": "cell-based, HEp-2", "conditions": "Hep2 cells versus normal human fibroblasts, read-out: Ratio IC50", "method_in_brief": "(§1)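 IC50 values came from an MTT assay. Cells were seeded at 3000 per well and dosed the next day, with each concentration in quadruplicate. After 72 h at 37 °C, MTT (20 µg/well) was added for 4 h; formazan was dissolved in DMSO and read at 545 nm. Each experiment was done three times. Normal skin fibroblasts were used at 32 and 36 population doublings. T.I. = tumor-cell IC50 / fibroblast IC50.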"}, "[3]": {"assay": "Therapeutic index, ratio IC50 for human MIAPaCa2 cells to IC50 for normal human fibroblasts", "assay_type": "cell-based, MIA PaCa-2", "conditions": "MIAPaCa2 cells versus normal human fibroblasts, read-out: Ratio IC50", "method_in_brief": "as §1"}, "HeLa [4]": {"tested_on": "HeLa", "assay": "Cell cycle arrest in human HeLa cells assessed as accumulation at G0/G1 phase at 0.78 uM after 24 hrs by propidium iodide staining -based flow cytometry (reference value: 60.6 %)", "assay_type": "functional", "method_in_brief": "(§2)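 HeLa seeded at 100 000 cells/well, treated next day with 0.78, 7 or 21 µM for 24, 48 or 72 h. Adherent plus floating cells collected, PBS-washed, fixed overnight in 70% ethanol at −20 °C, RNase A 30 µg/ml 1 h RT, propidium iodide 16.7 µg/ml 30 min dark; DNA content by flow cytometry, phase percentages including subG1 reported.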"}, "HeLa [5]": {"tested_on": "HeLa", "assay": "Cell cycle arrest in human HeLa cells assessed as accumulation at G0/G1 phase at 7 uM after 24 hrs by propidium iodide staining -based flow cytometry (reference value: 60.6 %)", "assay_type": "functional", "method_in_brief": "as §2"}, "HeLa [6]": {"tested_on": "HeLa", "assay": "Cell cycle arrest in human HeLa cells assessed as accumulation at S phase at 7 uM after 24 hrs by propidium iodide staining -based flow cytometry (reference value: 27.7 %)", "assay_type": "functional", "method_in_brief": "as §2"}, "HeLa [7]": {"tested_on": "HeLa", "assay": "Cell cycle arrest in human HeLa cells assessed as accumulation at G2/M phase at 7 uM after 24 hrs by propidium iodide staining -based flow cytometry (reference value: 11.7 %)", "assay_type": "functional", "method_in_brief": "as §2"}, "HeLa [8]": {"tested_on": "HeLa", "assay": "Cell cycle arrest in human HeLa cells assessed as accumulation at subG1 phase at 21 uM after 24 hrs by propidium iodide staining -based flow cytometry (reference value: 9.4 %)", "assay_type": "functional", "method_in_brief": "as §2"}, "HeLa [9]": {"tested_on": "HeLa", "assay": "Cell cycle arrest in human HeLa cells assessed as accumulation at G0/G1 phase at 7 uM after 48 hrs by propidium iodide staining -based flow cytometry (reference value: 63.8 %)", "assay_type": "functional", "method_in_brief": "as §2"}, "HeLa [10]": {"tested_on": "HeLa", "assay": "Cell cycle arrest in human HeLa cells assessed as accumulation at G0/G1 phase at 21 uM after 48 hrs by propidium iodide staining -based flow cytometry (reference value: 63.8 %)", "assay_type": "functional", "method_in_brief": "as §2"}, "HeLa [11]": {"tested_on": "HeLa", "assay": "Cell cycle arrest in human HeLa cells assessed as accumulation at S phase at 0.78 uM after 48 hrs by propidium iodide staining -based flow cytometry (reference value: 26.3 %)", "assay_type": "functional", "method_in_brief": "as §2"}, "HeLa [12]": {"tested_on": "HeLa", "assay": "Cell cycle arrest in human HeLa cells assessed as accumulation at S phase at 7 uM after 48 hrs by propidium iodide staining -based flow cytometry (reference value: 26.3 %)", "assay_type": "functional", "method_in_brief": "as §2"}, "HeLa [13]": {"tested_on": "HeLa", "assay": "Cell cycle arrest in human HeLa cells assessed as accumulation at S phase at 21 uM after 48 hrs by propidium iodide staining -based flow cytometry (reference value: 26.3 %)", "assay_type": "functional", "method_in_brief": "as §2"}, "HeLa [14]": {"tested_on": "HeLa", "assay": "Cell cycle arrest in human HeLa cells assessed as accumulation at G0/G1 phase at 7 uM after 72 hrs by propidium iodide staining -based flow cytometry (reference value: 66.9 %)", "assay_type": "functional", "method_in_brief": "as §2"}, "HeLa [15]": {"tested_on": "HeLa", "assay": "Cell cycle arrest in human HeLa cells assessed as accumulation at G0/G1 phase at 21 uM after 72 hrs by propidium iodide staining -based flow cytometry (reference value: 66.9 %)", "assay_type": "functional", "method_in_brief": "as §2"}, "HeLa [16]": {"tested_on": "HeLa", "assay": "Cell cycle arrest in human HeLa cells assessed as accumulation at S phase at 21 uM after 72 hrs by propidium iodide staining -based flow cytometry (reference value: 23.5 %)", "assay_type": "functional", "method_in_brief": "as §2"}, "HeLa [17]": {"tested_on": "HeLa", "assay": "Cell cycle arrest in human HeLa cells assessed as accumulation at S phase at 0.78 uM after 72 hrs by propidium iodide staining -based flow cytometry (reference value: 23.5 %)", "assay_type": "functional", "method_in_brief": "as §2"}, "HeLa [18]": {"tested_on": "HeLa", "assay": "Cell cycle arrest in human HeLa cells assessed as accumulation at G2/M phase at 7 uM after 72 hrs by propidium iodide staining -based flow cytometry (reference value: 9.7 %)", "assay_type": "functional", "method_in_brief": "as §2"}, "HeLa [19]": {"tested_on": "HeLa", "assay": "Cell cycle arrest in human HeLa cells assessed as accumulation at G2/M phase at 21 uM after 72 hrs by propidium iodide staining -based flow cytometry (reference value: 9.7 %)", "assay_type": "functional", "method_in_brief": "as §2"}, "HeLa [20]": {"tested_on": "HeLa", "assay": "Induction of reactive oxygen species generation in human HeLa cells after 8 hrs by FACS analysis", "assay_type": "functional, cell-based", "method_in_brief": "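Logarithmically growing HeLa cells were preloaded with 10 µM CM-H2DCFDA for 1 h. They were then exposed to 7, 20 or 40 µM for 8 h, or to 7 µM for 2, 4 or 6 h. Cells were trypsinized, fixed in cold 80% methanol, resuspended in PBS and read for fluorescence by flow cytometry. The positive control was 0.01% H2O2 for 30 min.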"}, "HeLa [21]": {"tested_on": "HeLa", "assay": "Induction of Grp78 expression in human HeLa cells at 0.09 to 7 uM after 48 hrs by Western blot analysis", "assay_type": "functional, cell-based", "method_in_brief": "(§3)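 Logarithmically growing HeLa cells were exposed to varying concentrations for 48 h, or to 7 µM for varying times. Cell extracts were run on 10% SDS gels and transferred to nitrocellulose. Membranes were blocked in 5% milk and probed with anti-Grp78 (1:1000, overnight, 4 °C), then an HRP secondary (1:5000, 2 h, RT). Detection was by ECL, with ERK2 reprobing as the loading control.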"}, "HeLa [22]": {"tested_on": "HeLa", "assay": "Induction of Grp78 expression in human HeLa cells at 7 uM up to 8 hrs by Western blot analysis", "assay_type": "functional, cell-based", "method_in_brief": "as §3"}, "HeLa [23]": {"tested_on": "HeLa", "assay": "Induction of apoptotis in human HeLa cells assessed as morphological changes at 7 uM after 48 hrs by acridine orange and […] staining based epifluorescent microscopic analysis", "assay_type": "functional, cell-based", "method_in_brief": "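After 48 h at 7 µM, adherent and floating HeLa cells were pooled and resuspended in medium. AO (15 µg/mL stock) and EtBr (50 µg/mL stock) were added. Under epifluorescence, apoptosis was scored from condensed chromatin and apoptotic bodies, which distinguish it from necrosis.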"}, "HeLa [24]": {"tested_on": "HeLa", "assay": "Induction of apoptotis in human HeLa cells assessed as cleavage of procaspase 8 at 7 uM after 48 hrs by Western blot analysis", "assay_type": "functional, cell-based", "method_in_brief": "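HeLa cells were treated for 48 h at 7 µM and analysed by Western blot (10% SDS gels, nitrocellulose, HRP secondary, ECL, ERK2 loading control) for cleavage of apoptotic proteins. Antibodies: anti-PARP 1:4000; anti-caspase-3 and anti-caspase-8 1:1000; rabbit polyclonal anti-caspase-9 1:1000.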"}, "HeLa [25]": {"tested_on": "HeLa", "assay": "Induction of ER stress in human HeLa cells assessed as expression of CHOP and Grp78"}}, "note": "Active and inactive are the calls of the source. The rule behind the calls is not given here.", "data": [{"smiles": "CC(=O)N(/N=N/c1ccc([N+](=O)[O-])cc1Cl)c1ccc([N+](=O)[O-])cc1Cl", "values": [{"measurement": "IC50", "setting": "HeLa [1]", "value": 630, "unit": "nM"}, {"measurement": "IC50", "setting": "HEp-2", "value": 620, "unit": "nM"}, {"measurement": "selectivity ratio", "setting": "[2]", "value": 0.044}, {"measurement": "selectivity ratio", "setting": "[3]", "value": 0.037}, {"measurement": "Activity", "setting": "HeLa [4]", "value": 74.4, "unit": "%"}, {"measurement": "Activity", "setting": "HeLa [5]", "value": 69.3, "unit": "%"}, {"measurement": "Activity", "setting": "HeLa [6]", "value": 20.8, "unit": "%"}, {"measurement": "Activity", "setting": "HeLa [7]", "value": 10, "unit": "%"}, {"measurement": "Activity", "setting": "HeLa [8]", "value": 16.4, "unit": "%"}, {"measurement": "Activity", "setting": "HeLa [9]", "value": 76.2, "unit": "%"}, {"measurement": "Activity", "setting": "HeLa [10]", "value": 73, "unit": "%"}, {"measurement": "Activity", "setting": "HeLa [11]", "value": 18.5, "unit": "%"}, {"measurement": "Activity", "setting": "HeLa [12]", "value": 14.2, "unit": "%"}, {"measurement": "Activity", "setting": "HeLa [13]", "value": 15.2, "unit": "%"}, {"measurement": "Activity", "setting": "HeLa [14]", "value": 77.1, "unit": "%"}, {"measurement": "Activity", "setting": "HeLa [15]", "value": 79, "unit": "%"}, {"measurement": "Activity", "setting": "HeLa [16]", "value": 12.6, "unit": "%"}, {"measurement": "Activity", "setting": "HeLa [17]", "value": 32.5, "unit": "%"}, {"measurement": "Activity", "setting": "HeLa [18]", "value": 7.6, "unit": "%"}, {"measurement": "Activity", "setting": "HeLa [19]", "value": 8.4, "unit": "%"}, {"measurement": "Activity", "setting": "HeLa [20]", "value": "Dose-dependent effect"}, {"measurement": "Activity", "setting": "HeLa [21]", "value": "Active"}, {"measurement": "Activity", "setting": "HeLa [22]", "value": "inactive"}, {"measurement": "Activity", "setting": "HeLa [23]", "value": "Active"}, {"measurement": "Activity", "setting": "HeLa [24]", "value": "Active"}, {"measurement": "Activity", "setting": "HeLa [25]", "value": "Active"}]}]}
